Data published in ChEMBL document CHEMBL5608233, “Fluorescent Peptides Sequester Redox Copper to Mitigate Oxidative Stress, Amyloid Toxicity, and Neuroinflammation” (ACS Med Chem Lett, 2024).
Activity calls are given as the source filed them. No cut-off for these calls is given here. Residues, ends and D or L forms follow the SMILES beside them. *: point of attachment. X1 = CN(C)c1ccc2c3c(cccc13)C(=O)N(CCN*)C2=O

Assays:
[1] = target: Amyloid-beta precursor protein (Homo sapiens) (UniProt P05067); assay: Inhibition of Amyloid beta 42 (unknown origin) aggregation extracted from Escherichia coli BL21 assessed as decrease in amyloid beta fibril formation incubated for 48 hrs by atomic force microscopy
[2] = target: Amyloid-beta precursor protein (Homo sapiens) (UniProt P05067); assay: Inhibition of Amyloid beta 42 (unknown origin) aggregation extracted from Escherichia coli BL21 assessed as decrease in Cu2+ induced amyloid beta fibril formation incubated for 48 hrs in presence of Cu2+ by atomic force microscopy
Homo sapiens [3] = species on record: Homo sapiens; assay: Binding affinity to Amyloid beta 16 (unknown origin) extracted from Escherichia coli BL21 by measuring quenching effect incubated for 15 mins in presence of Cu2+ by fluorescence quenching analysis
Homo sapiens [4] = species on record: Homo sapiens; assay: Binding affinity to Amyloid beta 16 (unknown origin) extracted from Escherichia coli BL21 assessed as increase in absorbance band by circular dichroism spectroscopic analysis
[5] = Metal chelating activity assessed as compound-Cu2+ complex formation at 50 uM in presence of CuCl2 by UV-Visible fluorescence spectroscopic analysis
Procedure, shortened: (§1)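 Peptide solution at 50 μM mixed 1:1 with Cu2+, Zn2+, Fe3+ or Al3+. NMI emission recorded at λex 450 nm, λem 550 nm, and drop in fluorescence used to indicate complexation. Separate titration with Cu2+ (0–100 μM) into 50 μM peptide used to assess stoichiometry.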

[6] = Metal chelating activity assessed as compound-Cu2+ complex formation measured after 2 mins in presence of CuCl2 by UV-Visible fluorescence spectroscopic analysis
[7] = Antioxidant activity assessed as inhibition of Cu2+ induced ROS production by measuring decrease in fluorescence intensity in presence of Cu2+ and ascorbate at 10 uM measured after 10 mins by absorption spectroscopic analysis; assay type: functional
Procedure, shortened: (§2)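 Ascorbate added first. After 10 min, redox cycling triggered with Cu2+ alone or peptide–Cu2+ premixed in HEPES (50 mM, pH 7.4). Ascorbate consumption followed by absorbance at 265 nm over time.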

SH-SY5Y [8] = assay: Cytotoxicity against human SH-SY5Y cells at 100 uM incubated for 24 hrs by MTT assay; assay type: toxicity, cell-based
Procedure, shortened: (§3)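 SH-SY5Y cells exposed to peptide (10–100 μM) for 24 h. Viability by MTT.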

[9] = Cytotoxicity against human SH-SY5Y cells assessed as cell viability at 100 uM incubated for 24 hrs by MTT assay relative to control; assay type: toxicity, cell-based; settings: read-out: Activity; procedure, shortened: as §3
SH-SY5Y [10] = assay: Neuroprotective activity against amyloid beta 42 induced toxicity in human SH-SY5Y cells assessed as increase in cell viability at 10 uM incubated for 24 hrs by MTT assay (reference value: 55 %); assay type: functional
Procedure, shortened: (§4)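 SH-SY5Y cells incubated 24 h with Aβ42 fibrils (10 μM) and peptide (10 μM), in the absence or presence of Cu2+ (10 μM). Viability by MTT.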

SH-SY5Y [11] = assay: Neuroprotective activity against amyloid beta 42 and Cu2+ induced toxicity in human SH-SY5Y cells assessed as increase in cell viability at 10 uM incubated for 24 hrs by MTT assay (reference value: 48 %); assay type: functional; procedure, shortened: as §4
[12] = Cytotoxicity against mouse N9 cells at upto 50 uM incubated for 24 hrs by MTT assay; assay type: toxicity, cell-based; settings: n9, 24 h
Procedure, shortened: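 N9 microglia given a concentration series of peptide. Viability assessed.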

N9 = assay: Antiinflammatory activity in LPS-induced mouse N9 cells assessed as reduction in ROS production at 10 uM incubated for 24 hrs by DCFDA staining based analysis; assay type: functional, cell-based
Procedure, shortened: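 N9 cells treated with LPS (1 μg/mL, 24 h) with or without peptide (10 μM, or a concentration series). ROS read with DCFDA fluorescence. n = 3, one-way ANOVA.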

[13] = Antiinflammatory activity in LPS-induced mouse N9 cells assessed as reduction in nitrite production at 10 uM incubated for 24 hrs by griess assay relative to control; assay type: functional; set-up: scale not given: the % may be the effect or the level left
Procedure, shortened: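 LPS (1 μg/mL)-stimulated N9 microglia treated with peptide at 10 μM. Nitric oxide quantified as nitrite in the medium by Griess assay. Nitrite in LPS-only cells set as 100%. n = 3, one-way ANOVA.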

[14] = Metal chelating activity assessed as compound-Fe3+ complex formation by measuring decrease in fluorescence intensity at 50 uM in presence of FeCl3 by UV-Visible fluorescence spectroscopic analysis; procedure, shortened: as §1
[15] = Metal chelating activity assessed as compound-Al3+ complex formation by measuring decrease in fluorescence intensity at 50 uM in presence of AlCl3 by UV-Visible fluorescence spectroscopic analysis; procedure, shortened: as §1
[16] = Metal chelating activity assessed as compound-Zn2+ complex formation by measuring decrease in fluorescence intensity at 50 uM in presence of ZnCl2 by UV-Visible fluorescence spectroscopic analysis; procedure, shortened: as §1
[17] = Metal chelating activity assessed as compound-Cu2+ complex formation by measuring quenching effect measured after 20 mins in presence of CuCl2 by fluorescence quenching analysis
[18] = Antioxidant activity assessed as inhibition of Cu2+ induced ROS production by measuring decrease in fluorescence intensity in presence of Cu2+ and ascorbate at 10 uM by absorption spectroscopic analysis; assay type: functional; procedure, shortened: as §2
[19] = Antioxidant activity assessed as inhibition of Cu2+ induced ROS production by measuring decrease in fluorescence intensity in presence of ascorbate and H2O2 at 10 uM measured after 20 mins by absorption spectroscopic analysis; assay type: functional
Homo sapiens [20] = species on record: Homo sapiens; assay: Binding affinity to Amyloid beta 16 (unknown origin) extracted from Escherichia coli BL21 assessed as maximal quenching in presence of Cu2+ by fluorescence quenching analysis
[21] = Antioxidant activity assessed as inhibition of Cu2+ induced ROS production by measuring decrease in fluorescence intensity in presence of stoichiometric ratio of 1:1 of Cu2+ and ascorbate at 10 uM measured after 10 mins by absorption spectroscopic analysis; assay type: functional
[22] = Antioxidant activity assessed as inhibition of Cu2+ induced ROS production by measuring decrease in fluorescence intensity in presence of stoichiometric ratio of 1:2 of Cu2+ and ascorbate at 10 uM measured after 10 mins by absorption spectroscopic analysis; assay type: functional
[23] = Metal chelating activity assessed as compound-Fe3+ complex formation by measuring decrease in fluorescence intensity at 25 uM in presence of FeCl3 by UV-Visible fluorescence spectroscopic analysis
[24] = Metal chelating activity assessed as compound-Al3+ complex formation by measuring decrease in fluorescence intensity at 25 uM in presence of AlCl3 by UV-Visible fluorescence spectroscopic analysis
[25] = Metal chelating activity assessed as compound-Cu2+ complex formation by measuring decrease in fluorescence intensity at 25 uM in presence of CuCl2 by UV-Visible fluorescence spectroscopic analysis
[26] = target: Amyloid-beta precursor protein (Homo sapiens) (UniProt P05067); assay: Inhibition of Amyloid beta 42 (unknown origin) extracted from Escherichia coli BL21 induced ROS production assessed as decrease in fluorescence intensity at 10 uM incubated for 20 mins in presence of Cu2+ and ascorbate by absorption spectroscopic analysis

Sequence of Amyloid-beta precursor protein (Homo sapiens) (P05067 whole entry): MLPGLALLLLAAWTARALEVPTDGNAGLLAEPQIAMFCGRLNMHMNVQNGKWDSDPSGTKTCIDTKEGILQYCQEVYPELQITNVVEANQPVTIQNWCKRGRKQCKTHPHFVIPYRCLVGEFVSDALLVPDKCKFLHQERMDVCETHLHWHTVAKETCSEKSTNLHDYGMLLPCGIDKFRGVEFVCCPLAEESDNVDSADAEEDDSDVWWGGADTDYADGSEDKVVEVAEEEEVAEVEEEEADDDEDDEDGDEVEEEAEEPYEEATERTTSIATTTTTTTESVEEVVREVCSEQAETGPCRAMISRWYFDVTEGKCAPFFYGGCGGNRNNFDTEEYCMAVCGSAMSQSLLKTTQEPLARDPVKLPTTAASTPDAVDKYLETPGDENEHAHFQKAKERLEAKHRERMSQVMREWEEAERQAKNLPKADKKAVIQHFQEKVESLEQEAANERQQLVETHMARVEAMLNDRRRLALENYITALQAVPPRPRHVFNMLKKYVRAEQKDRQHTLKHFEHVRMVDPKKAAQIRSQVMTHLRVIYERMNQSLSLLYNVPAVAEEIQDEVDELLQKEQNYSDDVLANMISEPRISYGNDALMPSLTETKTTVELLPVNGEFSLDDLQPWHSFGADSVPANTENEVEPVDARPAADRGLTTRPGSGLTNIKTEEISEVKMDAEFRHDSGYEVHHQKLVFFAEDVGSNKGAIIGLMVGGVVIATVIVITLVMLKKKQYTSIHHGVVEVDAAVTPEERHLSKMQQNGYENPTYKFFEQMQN

Row | SMILES | inhibition [1] | inhibition [2] | Activity (Homo sapiens [4]) | Activity [5] | Activity [6] | Activity [14] | Activity [15] | Activity [7] | Activity (SH-SY5Y [8]) | viability at 24 h, 100 µM [9] [%] | Activity (SH-SY5Y [10]) [%] | Activity (SH-SY5Y [11]) [%] | Activity [12] | Activity (N9) | Activity [13] [%] | Activity [19] | further results
1 | CN(C)c1ccc2c3c(cccc13)C(=O)N(CCNC(=O)[C@@H](N)CCC(N)=O)C2=O | Active | inactive | – | – | – | – | – | – | – | – | – | – | – | – | – | – | –
2 | CN(C)c1ccc2c3c(cccc13)C(=O)N(CCNC(=O)[C@H](CCC(N)=O)NC(=O)[C@H](CCCCN)NC(=O)[C@H](Cc1c[nH]cn1)NC(=O)[C@@H](Cc1c[nH]cn1)NC(=O)CN)C2=O | Active | Active | Active | Active | Active | inactive | inactive | Active | Non-Toxic | > 90 | ~80 | 92 | Non-Toxic | Active | 56 | – | Activity (Homo sapiens [3]): Active; Activity [16]: inactive
3 | CN(C)c1ccc2c3c(cccc13)C(=O)N(CCNC(=O)[C@H](CCC(N)=O)NC(=O)[C@H](CCCCN)NC(=O)[C@@H](N)Cc1c[nH]cn1)C2=O | Active | Active | Active | Active | Active | inactive | inactive | – | Non-Toxic | > 90 | ~80 | 82 | Non-Toxic | Active | 85 | Active | Activity [17]: Active; Activity [18]: Active
4 | NCCCC[C@H](NC(=O)[C@H](Cc1cnc[nH]1)NC(=O)CN)C(=O)O (H-Gly-His-Lys-OH) | inactive | inactive | – | – | – | – | – | – | – | – | – | – | – | – | – | – | –

Continued, in another order:

Row | inhibition [1] | inhibition [2] | Activity (Homo sapiens [4]) | Activity [5] | Activity [6] | Activity [14] | Activity [15] | SMILES | Activity [7] | Activity (SH-SY5Y [8]) | viability at 24 h, 100 µM [9] [%] | Activity (SH-SY5Y [10]) [%] | Activity (SH-SY5Y [11]) [%] | Activity [12] | Activity (N9) | Activity [13] [%] | Activity [19] | further results
5 | inactive | inactive | inactive | – | Active | – | – | CN(C)c1ccc2c3c(cccc13)C(=O)N(CCNC(=O)[C@H](CCC(N)=O)NC(=O)[C@H](CCCCN)NC(=O)[C@H](Cc1c[nH]cn1)NC(=O)CNC(=O)CN)C2=O (H-GGHKQ-X1) | Active | Non-Toxic | > 90 | ~80 | 85 | Non-Toxic | Active | 70 | inactive | Activity (Homo sapiens [20]): 65%; Activity [21]: inactive; Activity [22]: inactive; Activity [23]: inactive; Activity [24]: inactive; Activity [25]: Active
6 | Active | Active | – | – | – | – | – | CN(C)c1ccc2c3c(cccc13)C(=O)N(CCNC(=O)[C@H](CCC(N)=O)NC(=O)[C@H](CCCCN)NC(=O)[C@H](Cc1c[nH]cn1)NC(=O)CN)C2=O (H-GHKQ-X1) | – | – | – | – | – | – | – | – | – | inhibition [26]: Active
